The source of these data is ChEMBL document CHEMBL1151746, “Antitumor agents 6. Synthesis, structure-activity relationships, and biological evaluation of spiro[imidazolidine-4,3'-thieno[2,3-g]quinoline]-tetraones and spiro[thieno[2,3-g]quinoline-3,5'-[1,2,4]triazinane]-tetraones with potent antiproliferative activity” (J Med Chem, 2008).

The structures appear in SMILES notation. Calls of active or inactive are those of the source. No cut-off for these calls is given here.

The test system of one experiment is MT4. The experiment in a line: Antiproliferative activity against human MT4 cells after 96 hrs by MTT assay. The class given is functional, cell-based. The note with it: Homo sapiens, MT4, 96 h. In short, it runs like this:
(§1)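 Exponentially growing cells in RPMI 1640 with 10% FCS were resuspended at 1 × 10⁵ cells/mL in RPMI containing serial dilutions of compound (DMSO solution at 200 µM, diluted in medium). After 96 h at 37 °C, viability was read by MTT. Growth was taken as % of untreated controls, which grew at least three rounds. IC50 came from linear regression, as the mean of three independent determinations.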
For orientation: Tetrazolium assays rely on reduction of a dye to a coloured formazan, in cell work by metabolically active cells.

The next experiment concerns XF498. In words: Antiproliferative activity against human XF498 cells after 96 hrs by MTT assay. The format is functional, cell-based. The conditions noted are these: XF498, 96 h. In outline:
(§2)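 Solid-tumor cells in their specific media with 10% FCS were seeded at 5 × 10⁴ cells/mL and left to adhere 16 h. Serially diluted compound was then added (DMSO solution at 200 µM, diluted in medium). MTT viability was read 4 days later. IC50 came from linear regression against untreated controls, which grew at least three rounds, as the mean of three independent determinations.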

A further experiment relates to SF-268. The experiment in a line: Antiproliferative activity against human SF-268 cells after 96 hrs by MTT assay. The class given is functional, cell-based. The note with it: SF-268, 96 h. In short, it runs like this: as §2
The next experiment concerns HT-29. In words: Antiproliferative activity against human HT-29 cells after 96 hrs by MTT assay. The class given is functional, cell-based. The note with it: Homo sapiens, HT-29, 96 h. In outline:
as §2

Another experiment relates to MRC5. In words: Antiproliferative activity against human MRC5 cells after 96 hrs by MTT assay. The conditions noted are these: MRC5, 96 h. The class given is cell-based. In outline: as §1
In the next experiment the test system is MCF7. In words: Antiproliferative activity against human MCF7 cells after 96 hrs by MTT assay. The conditions noted are these: MCF7, 96 h. The format is functional, cell-based. In outline:
as §2

The subject of the next experiment is HeLa. In words: Antiproliferative activity against human HeLa cells after 96 hrs by MTT assay. The class given is functional, cell-based. In outline:
as §2

Experiment [1] concerns the target T1, DNA topoisomerase 1 (Homo sapiens) (UniProt P11387).
T1 sequence (whole entry): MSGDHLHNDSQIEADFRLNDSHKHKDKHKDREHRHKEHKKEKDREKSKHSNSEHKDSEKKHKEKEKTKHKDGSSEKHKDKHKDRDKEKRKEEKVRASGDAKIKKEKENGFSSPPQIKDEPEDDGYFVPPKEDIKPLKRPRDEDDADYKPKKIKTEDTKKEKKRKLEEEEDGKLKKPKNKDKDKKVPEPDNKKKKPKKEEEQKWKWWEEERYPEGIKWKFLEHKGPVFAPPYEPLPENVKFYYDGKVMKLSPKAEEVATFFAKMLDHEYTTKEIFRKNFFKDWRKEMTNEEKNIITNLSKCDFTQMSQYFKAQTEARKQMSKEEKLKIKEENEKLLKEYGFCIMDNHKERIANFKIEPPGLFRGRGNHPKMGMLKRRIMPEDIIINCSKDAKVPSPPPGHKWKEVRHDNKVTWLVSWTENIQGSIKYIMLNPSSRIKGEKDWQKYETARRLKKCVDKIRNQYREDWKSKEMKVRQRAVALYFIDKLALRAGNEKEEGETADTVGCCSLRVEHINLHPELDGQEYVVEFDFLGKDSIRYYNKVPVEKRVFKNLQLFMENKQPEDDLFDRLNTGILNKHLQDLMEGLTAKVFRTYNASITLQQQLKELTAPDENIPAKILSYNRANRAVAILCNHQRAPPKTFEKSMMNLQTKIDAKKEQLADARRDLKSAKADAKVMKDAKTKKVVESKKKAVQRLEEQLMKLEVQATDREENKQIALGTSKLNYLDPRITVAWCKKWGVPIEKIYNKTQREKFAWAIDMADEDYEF
In words: Inhibition of DNA topoisomerase 1-mediated supercoiled pBR322 DNA relaxation at 5 to 10 uM by agarose gel electrophoresis.

Experiment [2] deals with DNA topoisomerase 2-alpha (Homo sapiens) (UniProt P11388). The experiment in a line: Inhibition of DNA topoisomerase 2-mediated negatively supercoiled pBR322 relaxation.
For the next experiment, the system named is CCRF-SB. In words: Antiproliferative activity against human CCRF-SB cells after 96 hrs by MTT assay. The class given is functional, cell-based. In short, it runs like this: as §1
Another experiment deals with ACHN. In words: Antiproliferative activity against human ACHN cells after 96 hrs by MTT assay. The format is functional, cell-based. In outline:
as §2

For a further experiment, the system named is CCRF-CEM. The experiment in a line: Antiproliferative activity against human CCRF-CEM cells after 96 hrs by MTT assay. The class given is functional, cell-based. In outline: as §1
Experiment [3] concerns the target T2, DNA ligase (Enterobacteria phage T4) (UniProt P00970).
T2 sequence (whole entry): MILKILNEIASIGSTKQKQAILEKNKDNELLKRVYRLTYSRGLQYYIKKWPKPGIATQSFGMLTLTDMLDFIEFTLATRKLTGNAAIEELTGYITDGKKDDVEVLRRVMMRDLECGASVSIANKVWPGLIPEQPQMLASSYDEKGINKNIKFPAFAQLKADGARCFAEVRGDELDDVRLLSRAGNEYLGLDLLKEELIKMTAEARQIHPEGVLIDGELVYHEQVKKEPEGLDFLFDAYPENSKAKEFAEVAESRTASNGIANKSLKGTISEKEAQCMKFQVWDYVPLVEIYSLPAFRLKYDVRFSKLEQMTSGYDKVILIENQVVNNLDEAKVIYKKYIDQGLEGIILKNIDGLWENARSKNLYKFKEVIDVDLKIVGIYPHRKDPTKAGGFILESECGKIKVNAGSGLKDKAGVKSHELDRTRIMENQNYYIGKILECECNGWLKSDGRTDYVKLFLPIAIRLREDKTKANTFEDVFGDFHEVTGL
The experiment in a line: Inhibition of T4 DNA ligase by DNA unwinding assay. The conditions noted are these: Tequatrovirus T4. In short, it runs like this:
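EcoRI-linearized pBR322 (0.1 µg) in 30 mM Tris-HCl pH 7.8, 10 mM MgCl2, 10 mM DTT and 0.5 mM ATP was equilibrated with compound 30 min at 20 °C. Excess T4 DNA ligase was then added for 30 min at 20 °C, and reactions were stopped at 55 °C. After phenol extraction, products were resolved on 1% agarose gels.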

In experiment [4] the target is T1, DNA topoisomerase 1 (Homo sapiens). The experiment in a line: Inhibition of DNA topoisomerase 1-mediated supercoiled pBR322 DNA relaxation at 5 uM by agarose gel electrophoresis.
Experiment [5] shares this target. In words: Inhibition of DNA topoisomerase 1-mediated supercoiled pBR322 DNA relaxation at 25 uM by agarose gel electrophoresis.

Broadly, the IC50 is the midpoint of a concentration-inhibition curve. The low end stands for inhibition by little substance, the high end for a need for much substance.

Chain of DNA topoisomerase 2-alpha (Homo sapiens) (P11388 whole entry): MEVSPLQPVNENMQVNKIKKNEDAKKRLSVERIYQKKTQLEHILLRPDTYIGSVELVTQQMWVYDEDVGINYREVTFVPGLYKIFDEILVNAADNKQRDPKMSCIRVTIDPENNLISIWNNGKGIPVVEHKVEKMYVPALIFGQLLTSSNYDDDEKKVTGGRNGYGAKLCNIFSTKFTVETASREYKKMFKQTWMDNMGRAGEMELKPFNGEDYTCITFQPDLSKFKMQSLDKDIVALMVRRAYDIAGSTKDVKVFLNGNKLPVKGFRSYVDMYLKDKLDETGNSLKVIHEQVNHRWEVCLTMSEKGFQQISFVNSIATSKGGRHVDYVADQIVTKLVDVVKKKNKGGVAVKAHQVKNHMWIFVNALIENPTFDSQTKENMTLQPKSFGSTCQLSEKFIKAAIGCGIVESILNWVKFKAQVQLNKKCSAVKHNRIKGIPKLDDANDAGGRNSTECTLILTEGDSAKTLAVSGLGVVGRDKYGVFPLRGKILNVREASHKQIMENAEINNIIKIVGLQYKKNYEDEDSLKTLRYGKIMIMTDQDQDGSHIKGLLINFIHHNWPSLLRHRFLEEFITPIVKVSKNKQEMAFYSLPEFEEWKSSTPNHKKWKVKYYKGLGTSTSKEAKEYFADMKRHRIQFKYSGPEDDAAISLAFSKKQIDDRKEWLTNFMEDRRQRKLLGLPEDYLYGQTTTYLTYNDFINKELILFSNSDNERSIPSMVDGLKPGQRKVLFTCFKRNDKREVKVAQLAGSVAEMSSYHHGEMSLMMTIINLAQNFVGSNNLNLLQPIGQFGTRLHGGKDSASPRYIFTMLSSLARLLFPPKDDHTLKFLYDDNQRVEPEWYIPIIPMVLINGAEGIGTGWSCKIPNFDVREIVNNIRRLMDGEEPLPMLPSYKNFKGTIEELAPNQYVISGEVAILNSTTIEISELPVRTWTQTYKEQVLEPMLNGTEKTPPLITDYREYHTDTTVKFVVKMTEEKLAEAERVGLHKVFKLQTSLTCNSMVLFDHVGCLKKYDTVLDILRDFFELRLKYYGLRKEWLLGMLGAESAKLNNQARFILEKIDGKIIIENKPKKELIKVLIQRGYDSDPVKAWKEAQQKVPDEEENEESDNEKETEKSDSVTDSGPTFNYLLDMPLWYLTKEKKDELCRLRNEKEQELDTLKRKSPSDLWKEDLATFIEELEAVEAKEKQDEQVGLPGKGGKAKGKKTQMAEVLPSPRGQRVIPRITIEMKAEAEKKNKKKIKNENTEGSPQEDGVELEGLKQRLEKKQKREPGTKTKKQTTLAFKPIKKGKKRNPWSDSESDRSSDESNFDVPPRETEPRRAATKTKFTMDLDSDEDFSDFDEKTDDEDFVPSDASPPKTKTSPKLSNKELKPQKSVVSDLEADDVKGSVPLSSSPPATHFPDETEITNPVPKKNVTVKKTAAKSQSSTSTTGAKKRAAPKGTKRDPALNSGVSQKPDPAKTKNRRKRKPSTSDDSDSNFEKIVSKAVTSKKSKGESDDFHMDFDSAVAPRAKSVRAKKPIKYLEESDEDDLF

For the compound `CCCc1ccc(N2C(=O)NC3(CSC4=C3C(=O)c3ncccc3C4=O)C2=O)cc1` (racemic), the IC50 in the experiment on MT4 was 1 nM; in the experiment on XF498, 450 nM; in the experiment on SF-268, 300 nM; in the experiment with HT-29, 1 nM; in the experiment on MRC5, 850 nM; in the experiment with MCF7, 2 nM. Moreover, the IC50 in the experiment on HeLa turned out to be 5 nM; in the experiment on CCRF-SB it was 2 nM; with ACHN, 1 nM; in the experiment with CCRF-CEM it was 1 nM. Besides, in [1], the outcome was inactive. The Activity entry in experiment [2] was “Dose-dependent effect”.
Take `COc1cccc2c1C(=O)c1c(O)c3c(c(O)c1C2=O)C[C@@](O)(C(=O)CO)C[C@@H]3O[C@H]1C[C@H](N)[C@H](O)[C@H](C)O1` [DOXORUBICIN]: the result in experiment [3], in [4] and in [5] was Active. The IC50 in the experiment with MT4 was 3 nM; in the experiment on XF498, 160 nM; in the experiment on SF-268, 200 nM; with HT-29, 2 nM; in the experiment with MRC5, 300 nM; in the experiment on CCRF-CEM it was 20 nM.
In the case of `CN(C)c1ccc(N2C(=O)NC3(CSC4=C3C(=O)c3ncccc3C4=O)C2=O)cc1` (racemic), the IC50 was 15 nM in the experiment on MT4; 800 nM in the experiment with XF498; 950 nM in the experiment with SF-268; 20 nM in the experiment on HT-29; 1000 nM in the experiment on MRC5; 10 nM in the experiment on MCF7. Also, the IC50 is 10 nM with HeLa, 1 nM in the experiment with CCRF-SB, 90 nM in the experiment on ACHN and 1 nM with CCRF-CEM. For the same compound, the Activity result in experiment [2] was “Dose-dependent effect”.
Turning to `O=C1C2=C(C(=O)c3ncccc31)C1(CS2)NC(=O)N(c2ccc(Cl)cc2)C1=O` (racemic), the IC50 in the experiment with MT4 was 10 nM; in the experiment on XF498 it was 590 nM; in the experiment on SF-268, 580 nM; in the experiment on HT-29 it was 2 nM; in the experiment on MRC5, 800 nM; in the experiment with MCF7 it was 4 nM. Also, the IC50 came out at 2 nM in the experiment with HeLa, 10 nM in the experiment with CCRF-SB, 4 nM in the experiment with ACHN and 10 nM in the experiment with CCRF-CEM. Besides, the Activity entry in [2] was “Dose-dependent effect”.
